Measurements published in paper PMC8177775 (Cancer Science, 2021).
“Also recorded” adds a separate entry of the source.

System: Japanese patients with solid tumors
Assay: Phase I dose-escalation study: safety, tolerability, DLT and MTD
Assay type: in vivo, human
Settings: for Dose-limiting toxicities (DLTs): cycle 1
In short: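 Oral test compound (tosylate salt) was given QD on days 1–21 of 28-day cycles in cohorts of 3–6 patients at 60, 90 or 120 mg. Escalation used a modified continual reassessment method (Bayesian logistic regression, escalation with overdose control). DLT window was cycle 1 (28 days). AEs were coded with MedDRA 18.0 and graded by CTCAE v4.0 (Japanese). Analysis covered patients receiving ≥1 dose.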

[1] = Cohort 1 60 mg/d (n = 3), All grades
[2] = Cohort 1 60 mg/d (n = 3), Grade ≥ 3
[3] = Cohort 2 90 mg/d (n = 11), All grades
[4] = Cohort 2 90 mg/d (n = 11), Grade ≥ 3
[5] = Cohort 3 120 mg/d (n = 4), All grades

Work on `CC1(C)CCC2(CC1)N[C@@H](C(=O)N[C@@H]1CC[C@@H](C(N)=O)OC1)[C@H](c1ccnc(Cl)c1F)[C@]21C(=O)Nc2cc(Cl)ccc21` [milademetan, Milademetan] yielded a Dose interruptions (60 mg/day) of 2 n, a Dose interruptions (90 mg/day) of 5 n and a Dose interruptions (120 mg/day) of 3 n. For the same compound, the “Dose-limiting toxicities (DLTs)” value (120 mg/day cohort) was “three events of platelet count decreased and one nausea; also recorded: Four DLTs were observed in four patients”, the “Dose-limiting toxicities (DLTs)” value (60-mg and 90-mg cohorts) was “No DLTs occurred” and the “TEAE: Alanine aminotransferase increased” value [1] was 1 (33.3) n (%). The “TEAE: Anemia” value [1] was 0 (0.0) n (%), the “TEAE: Aspartate aminotransferase increased” value [1] was 0 (0.0) n (%) and the “TEAE: Constipation” value [1] was 2 (66.7) n (%). For the same compound, the “TEAE: Decreased appetite” value [1] was 2 (66.7) n (%), the “TEAE: Diarrhea” value [1] was 0 (0.0) n (%) and the “TEAE: Disease progression” value [1] was 0 (0.0) n (%). For the same compound, the “TEAE: Fatigue” value [1] was 2 (66.7) n (%), the “TEAE: Hypoalbuminemia” value [1] was 1 (33.3) n (%) and the “TEAE: Hyponatremia” value [1] was 0 (0.0) n (%). For the same compound, the “TEAE: Hypophosphataemic rickets” value [1] was 0 (0.0) n (%), the “TEAE: Jaundice cholestatic” value [1] was 0 (0.0) n (%) and the “TEAE: Lymphangiosis carcinomatosa” value [1] was 1 (33.3) n (%). For the same compound, the “TEAE: Lymphocyte count decreased” value [1] was 1 (33.3) n (%), the “TEAE: Nausea” value [1] was 3 (100.0) n (%) and the “TEAE: Neutrophil count decreased” value [1] was 0 (0.0) n (%). For the same compound, the “TEAE: Platelet count decreased” value [1] was 0 (0.0) n (%), the “TEAE: Pyrexia” value [1] was 0 (0.0) n (%) and the “TEAE: Sepsis” value [1] was 0 (0.0) n (%). For the same compound, the “TEAE: Urinary tract infection” value [1] was 0 (0.0) n (%), the “TEAE: Vomiting” value [1] was 0 (0.0) n (%) and the “TEAE: White blood cell count decreased” value [1] was 1 (33.3) n (%). For the same compound, the “TEAE: Alanine aminotransferase increased” value [2] was 0 (0.0) n (%), the “TEAE: Anemia” value [2] was 0 (0.0) n (%) and the “TEAE: Aspartate aminotransferase increased” value [2] was 0 (0.0) n (%). The “TEAE: Constipation” value [2] was 0 (0.0) n (%), the “TEAE: Decreased appetite” value [2] was 0 (0.0) n (%) and the “TEAE: Diarrhea” value [2] was 0 (0.0) n (%). The “TEAE: Disease progression” value [2] was 0 (0.0) n (%), the “TEAE: Fatigue” value [2] was 0 (0.0) n (%) and the “TEAE: Hypoalbuminemia” value [2] was 0 (0.0) n (%). For the same compound, the “TEAE: Hyponatremia” value [2] was 0 (0.0) n (%), the “TEAE: Hypophosphataemic rickets” value [2] was 0 (0.0) n (%) and the “TEAE: Jaundice cholestatic” value [2] was 0 (0.0) n (%). For the same compound, the “TEAE: Lymphangiosis carcinomatosa” value [2] was 1 (33.3) n (%), the “TEAE: Lymphocyte count decreased” value [2] was 0 (0.0) n (%) and the “TEAE: Nausea” value [2] was 0 (0.0) n (%). The “TEAE: Neutrophil count decreased” value [2] was 0 (0.0) n (%), the “TEAE: Platelet count decreased” value [2] was 0 (0.0) n (%) and the “TEAE: Pyrexia” value [2] was 0 (0.0) n (%). For the same compound, the “TEAE: Sepsis” value [2] was 0 (0.0) n (%), the “TEAE: Urinary tract infection” value [2] was 0 (0.0) n (%) and the “TEAE: Vomiting” value [2] was 0 (0.0) n (%). For the same compound, the “TEAE: White blood cell count decreased” value [2] was 0 (0.0) n (%), the “TEAE: Alanine aminotransferase increased” value [3] was 1 (9.1) n (%) and the “TEAE: Anemia” value [3] was 7 (63.6) n (%). For the same compound, the “TEAE: Aspartate aminotransferase increased” value [3] was 2 (18.2) n (%), the “TEAE: Constipation” value [3] was 2 (18.2) n (%) and the “TEAE: Decreased appetite” value [3] was 6 (54.5) n (%). The “TEAE: Diarrhea” value [3] was 3 (27.3) n (%), the “TEAE: Disease progression” value [3] was 0 (0.0) n (%) and the “TEAE: Fatigue” value [3] was 6 (54.5) n (%). The “TEAE: Hypoalbuminemia” value [3] was 6 (54.5) n (%), the “TEAE: Hyponatremia” value [3] was 3 (27.3) n (%) and the “TEAE: Hypophosphataemic rickets” value [3] was 1 (9.1) n (%). For the same compound, the “TEAE: Jaundice cholestatic” value [3] was 1 (9.1) n (%), the “TEAE: Lymphangiosis carcinomatosa” value [3] was 0 (0.0) n (%) and the “TEAE: Lymphocyte count decreased” value [3] was 1 (9.1) n (%). The “TEAE: Nausea” value [3] was 7 (63.6) n (%), the “TEAE: Neutrophil count decreased” value [3] was 3 (27.3) n (%) and the “TEAE: Platelet count decreased” value [3] was 8 (72.7) n (%). The “TEAE: Pyrexia” value [3] was 3 (27.3) n (%), the “TEAE: Sepsis” value [3] was 0 (0.0) n (%) and the “TEAE: Urinary tract infection” value [3] was 1 (9.1) n (%). For the same compound, the “TEAE: Vomiting” value [3] was 3 (27.3) n (%), the “TEAE: White blood cell count decreased” value [3] was 6 (54.5) n (%) and the “TEAE: Alanine aminotransferase increased” value [4] was 1 (9.1) n (%). For the same compound, the “TEAE: Anemia” value [4] was 3 (27.3) n (%), the “TEAE: Aspartate aminotransferase increased” value [4] was 0 (0.0) n (%) and the “TEAE: Constipation” value [4] was 0 (0.0) n (%). The “TEAE: Decreased appetite” value [4] was 0 (0.0) n (%), the “TEAE: Diarrhea” value [4] was 0 (0.0) n (%) and the “TEAE: Disease progression” value [4] was 0 (0.0) n (%). For the same compound, the “TEAE: Fatigue” value [4] was 0 (0.0) n (%), the “TEAE: Hypoalbuminemia” value [4] was 0 (0.0) n (%) and the “TEAE: Hyponatremia” value [4] was 1 (9.1) n (%). For the same compound, the “TEAE: Hypophosphataemic rickets” value [4] was 1 (9.1) n (%), the “TEAE: Jaundice cholestatic” value [4] was 1 (9.1) n (%) and the “TEAE: Lymphangiosis carcinomatosa” value [4] was 0 (0.0) n (%). For the same compound, the “TEAE: Lymphocyte count decreased” value [4] was 0 (0.0) n (%), the “TEAE: Nausea” value [4] was 0 (0.0) n (%) and the “TEAE: Neutrophil count decreased” value [4] was 0 (0.0) n (%). For the same compound, the “TEAE: Platelet count decreased” value [4] was 1 (9.1) n (%), the “TEAE: Pyrexia” value [4] was 0 (0.0) n (%) and the “TEAE: Sepsis” value [4] was 0 (0.0) n (%). The “TEAE: Urinary tract infection” value [4] was 1 (9.1) n (%), the “TEAE: Vomiting” value [4] was 0 (0.0) n (%) and the “TEAE: White blood cell count decreased” value [4] was 0 (0.0) n (%). For the same compound, the “TEAE: Alanine aminotransferase increased” value [5] was 2 (50.0) n (%), the “TEAE: Anemia” value [5] was 2 (50.0) n (%) and the “TEAE: Aspartate aminotransferase increased” value [5] was 2 (50.0) n (%). The “TEAE: Constipation” value [5] was 1 (25.0) n (%), the “TEAE: Decreased appetite” value [5] was 3 (75.0) n (%) and the “TEAE: Diarrhea” value [5] was 2 (50.0) n (%). For the same compound, the “TEAE: Disease progression” value [5] was 1 (25.0) n (%), the “TEAE: Fatigue” value [5] was 1 (25.0) n (%) and the “TEAE: Hypoalbuminemia” value [5] was 1 (25.0) n (%). For the same compound, the “TEAE: Hyponatremia” value [5] was 2 (50.0) n (%).
